Hits are enriched below; roughly 1.9% of the tested compounds scored in any of these assays.
beta cell repl: MIN6 beta-cell proliferation induction; MIN6 cells proliferation, ATPlite luminescence, 48 h; cells starved in 0.2% serum; 100% = growth in 10% serum; proliferation, % at 10 µM; 0.29% of 330,000 active;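 active means compounds whose signal lies at least 3.5 SD above the mean of all wells on their plate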;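 further: 0% = DMSO-treated cells in low-serum medium and 100% = 10% serum control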
Rce1 inhib: yeast Ras-converting enzyme inhibition; Q03530; yeast membranes, quenched prenylated peptide cleavage fluorescence; 0.27% of 290,000 active; calls only;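 active means fall in fluorescence gain of 50% or more versus controls, with final raw signal at or below 3038400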;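 further: plate controls were neutral control wells for no effect and wells lacking membranes for full effect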
UCH37 inh: human UCH37 deubiquitinating enzyme inhibition. AID 588478. purified proteasome/UCH37, Ub-AMC cleavage fluorescence. 0.33% of 330,000 active. inhibition, % (test concentration not listed);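 active means mean inhibition over replicate wells above about 20%, limit read from the data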;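 further: 0% = compound-free wells with enzyme and 100% = wells lacking proteasome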
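Material: Human UCH37 enzyme supplied as purified proteasome complex | Schedule: 30 min preincubation with enzyme, 25 min cleavage at room temperature | Detection: AMC fluorescence 355/460 nm | Measure: % inhibition of Ub-AMC cleavage fluorescence | Controls: Wells without proteasome as full block, compound-free enzyme plus substrate as uninhibited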
Yeast superoxide: lowers age-related superoxide in aged yeast cells. S. cerevisiae aged cells, superoxide DHE fluorescence; hits give low values. 0.18% of 330,000 active. superoxide response (% of plate mean), % at 10 µM;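 active means superoxide response under a set limit, about three screen SD below normal, cut at about 65% in these data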;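 further: yeast aged for seven days with compound at 30 °C before DHE staining; 100% = average MFI of all compound-treated wells on the plate with controls excluded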
PG9 Ab binder: binds the HIV-1 gp120 antibody PG9 | 0.43% of 360,000 active | inhibition, % at 6.7 µM | TR-FRET gp120-PG9 antibody binding | AID 624416; in the data active means inhibition above about 8.5%
Rev-erbA mod: modulates human Rev-erb alpha binding to DNA. P20393. Rev-erbα–FITC-DNA binding, fluorescence polarization, 90 min. activity, % at 10 µM. 0.79% of 370,000 active. AID 1259318;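 active means activity above about 14%, limit read from the data; passing the limit was not always enough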;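 further: 0% = DMSO wells with 35 nM protein and 100% = DMSO wells with 750 nM protein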
Target sequence (P20393 whole entry, looked up): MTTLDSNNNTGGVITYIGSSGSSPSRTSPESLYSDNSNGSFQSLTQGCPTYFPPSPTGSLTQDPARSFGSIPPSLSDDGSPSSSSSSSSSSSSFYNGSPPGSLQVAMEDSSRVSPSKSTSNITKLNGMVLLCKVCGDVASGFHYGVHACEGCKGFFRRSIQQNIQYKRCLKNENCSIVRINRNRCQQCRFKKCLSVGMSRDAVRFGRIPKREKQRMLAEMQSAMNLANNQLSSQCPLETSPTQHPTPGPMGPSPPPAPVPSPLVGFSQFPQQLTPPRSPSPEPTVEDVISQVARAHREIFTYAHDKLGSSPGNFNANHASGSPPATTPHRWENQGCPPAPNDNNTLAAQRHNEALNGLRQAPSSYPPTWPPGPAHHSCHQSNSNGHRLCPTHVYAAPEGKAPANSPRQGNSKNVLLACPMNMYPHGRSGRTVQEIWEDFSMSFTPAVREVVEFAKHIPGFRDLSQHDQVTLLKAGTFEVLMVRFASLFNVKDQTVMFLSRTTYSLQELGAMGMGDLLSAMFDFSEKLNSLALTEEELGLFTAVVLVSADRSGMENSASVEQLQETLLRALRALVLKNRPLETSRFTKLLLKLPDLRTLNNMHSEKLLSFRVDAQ
NR1D1 mod conf: confirmation of modulators of human Rev-erb alpha DNA binding; Rev-erb alpha FITC-DNA binding, fluorescence polarization, 90 min; AID 1259319; activation, % at 25 µM; shares compounds with Rev-erbA mod; 61% of 3,000 active;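 active means activation at or above a set limit, or at least 3 SD above the negative control mean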;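 further: 0% = 35 nM protein with DMSO and 100% = 750 nM protein high control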
RORg DNA counter: RORgamma DNA-binding activity, dose-response counter-screen | IC50, µM | purified RORgamma protein-FITC-DNA binding, fluorescence polarization | shares compounds with Rev-erbA mod | AID 1259320 | 8% of 910 active;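 active means Compounds whose fitted half-maximal concentration for disrupting protein-DNA binding is below 10 micromolar; the record names Rev-erb in its text, so the target is in doubt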
Active calls of the source: *; i = inactive; . = no result shown.

SMILES	beta cell repl	Rce1 inhib	UCH37 inh	Yeast superoxide	PG9 Ab binder	Rev-erbA mod	NR1D1 mod conf	others
O=C(Nc1cccc(-c2nc3ncccc3o2)c1)c1sc2cc(Cl)ccc2c1Cl	-3.2	i	-11.9	99.8	-1.4	31.3*	17.4*
O=c1cc(-c2cccc([N+](=O)[O-])c2)[nH][nH]1	-0.6	i	6.8	93.3	-3.0	-3.0	.
CC1(Cc2ccccc2C#N)C(=O)Nc2ccc(-c3ccccc3)cc21 (stereo not given)	.	.	.	.	-1.1	35.6*	51.0*	RORg DNA counter=>40
CC(=O)Nc1ccccc1NC(=O)CC(C)=NNC(=O)Cc1cccc2ccccc12	.	.	3.9	.	.	.	.
O=C(NC1CCCCCCC1)C1c2ccccc2C(=O)N1Cc1ccco1 (stereo not given)	4.3	i	0.4	132.9	-2.0	-0.6	.
Cc1ccc(CC(=O)NN=Cc2ccc(OC(=O)c3ccc([N+](=O)[O-])cc3)cc2)cc1	.	.	6.2	.	.	.	.
COC(=O)Cn1c(=NC(=O)c2nc3ccccc3s2)sc2cc(S(N)(=O)=O)ccc21	-2.1	i	.	93.0	-1.8	38.9*	23.5*
CC(=O)Nc1ccc(NC(=O)CSc2nc3ccccc3nc2N2CCC(C)CC2)cc1	-2.5	i	-8.3	98.1	-1.7	45.0*	20.9*
COc1ccc(NC(=O)CSc2nc3ccccc3c(=O)n2-c2ccc3c(c2)OCO3)c(OC)c1	-4.0	i	4.2	90.9	-0.6	83.9*	126.8*	RORg DNA counter=>40
CC(C)c1nc2sc3c(=O)[nH]cnc3c2c2c1CCCC2	-3.7	i	-2.8	107.0	0.0	24.6*	-0.1
CCOC(=O)c1c(-c2ccccc2)csc1NC(=O)/C(C#N)=C/c1ccc(OC)c(OC)c1	-6.5	i	-8.8	93.6	-1.7	11.1	.
COc1ccc(Cl)cc1-c1nc(-c2ccncc2)no1	-2.3	i	-8.8	104.4	3.2	29.9*	9.0
O=C(CON=Cc1ccccc1O)NNC(=O)c1ccccc1Cl	.	.	1.9	.	.	.	.
O=S(=O)(NN=Cc1ccc(N2CCOCC2)cc1)c1ccc(Br)cc1	.	.	2.4	.	.	.	.
O=C(CNc1ccc2c(c1)OCO2)NN=Cc1cn(Cc2ccccc2)c2ccccc12	.	.	-2.2	.	.	.	.
Cc1ccc2nc(C)cc(SCC(=O)NN=Cc3ccco3)c2c1	.	.	5.6	.	.	.	.
Cc1cc(C)nc(NC(=S)Nc2cccc(Cl)c2Cl)c1	-0.2	i	-0.7	95.4	2.3	63.0*	4.8
COc1ccc(CN2CCN(CCc3ccccc3)C(CCO)C2)c(O)c1 (stereo not given)	1.1	i	2.4	98.7	4.5	16.1*	-0.8
COC(=O)Cn1c(=NC(=O)c2ccc(S(=O)(=O)N3CCc4ccccc4C3)cc2)sc2cc(OC)ccc21	0.0	i	-348.2	97.6	6.5	39.5*	2.2
O=C(NCCc1ccc(Cl)cc1)c1ccc(=O)[nH]c1	-1.7	.	1.2	99.5	-2.5	-0.5	.
CNC(=O)COc1ccccc1C(=O)Nc1ccc2c(c1)oc1ccccc12	0.4	i	-216.9	121.8	1.0	58.2*	78.8*	RORg DNA counter=i
CCOC(=O)CN1C(=O)/C(=C/c2cccc(Br)c2)Oc2ccccc21	-0.7	i	i	103.4	1.2	18.1	.
CC(C)(C)c1cc(NC(=O)COC(=O)c2nccnc2N)n(-c2ccccc2)n1	-3.6	i	-431.6	104.4	-2.0	-0.5	.
O=C(Nc1nccs1)c1c(O)c2cccc3c2n(c1=O)CCC3	-6.2	i	.	96.0	1.4	36.5*	29.7*
CCOc1cc2[nH]c(=S)n(CCC(=O)NCc3ccco3)c(=O)c2cc1OCC	2.3	i	1.9	95.7	1.6	27.3*	-0.7
SMILES	beta cell repl	Rce1 inhib	UCH37 inh	Yeast superoxide	PG9 Ab binder	Rev-erbA mod	NR1D1 mod conf	others
COC(=O)Cc1cc(=O)[nH]c(N=C(N)Nc2ccc(C)cc2)n1	.	.	0.5	.	.	.	.
Cc1cc(NC(=O)CSc2nc3ccccc3c(=O)n2-c2ccccc2)no1	-2.6	i	-2.7	105.7	0.6	27.0*	6.3
CCCCCCCCNc1ccccc1S(=O)(=O)NCc1ccccc1	.	.	-8.0	102.0	-0.8	0.6	.
Cc1cc(NC(=O)c2ccc(S(=O)(=O)N3CCCC3)cc2)nc2c1c(=O)oc1ccccc12	.	i	-12.5	.	-1.1	35.9*	7.6
COc1ccc2c(=O)c3c(=O)n(CCc4ccccc4)c(C)nc3oc2c1	.	.	.	.	-1.3	-0.2	.
Cc1ccc(C=c2sc3nnc(-c4ccccc4Cl)n3c2=O)o1	.	.	3.6	.	.	.	.
O=C(Cn1cc(C(F)(F)F)cc(Cl)c1=O)NCc1ccc(Cl)cc1Cl	-1.2	.	2.1	97.7	4.3	38.8*	55.8*	RORg DNA counter=>40
CCOC(=O)NC(=O)CSc1nc(-c2ccc(C)c(C)c2)cn1-c1ccccc1	-1.1	i	-41.5	93.9	-2.5	-1.9	.
CC(=NNC(=O)C(C)Nc1cccc(Cl)c1)c1ccc([N+](=O)[O-])cc1 (stereo not given)	.	.	2.9	.	.	.	.
O=C(Nc1ccc2nn(-c3ccccc3)nc2c1)c1ccc2c(c1)OCCO2	-3.9	i	-139.8	106.9	1.6	14.4	.
Cc1ccc(C=Nn2c(-c3ccncc3)n[nH]c2=S)o1	.	.	2.9	.	.	.	.
O=S(Cc1cc(Sc2ccccc2)nc(-c2ccccc2)n1)c1ccccc1 (stereo not given)	-3.7	i	1.2	106.1	-2.1	25.1*	16.1
O=C(Nc1ccc(-c2nc3ncccc3o2)cc1)c1ccco1	1.7	i	-63.1	95.6	-1.1	-3.2	.
Cc1ccc(S(=O)(=O)N2CCN(C(=O)CNC(=O)c3sc4ccccc4c3Cl)CC2)cc1	-0.1	i	-10.6	107.5	-0.3	22.6*	5.1
N#CC(C(=O)NCCc1ccccc1)c1nc2ccccc2nc1N1CCCCC1 (stereo not given)	-3.7	i	-2.4	87.5	0.4	36.5*	11.0
CC1(C)Cc2c(c(N3CCCC3)nc3sc(C(=O)Nc4ccccc4)c(N)c23)CO1	1.3	i	-407.4	96.5	1.3	50.0*	43.6*	RORg DNA counter=i
CC(=NNC(=O)c1c(Cl)c(C)nn1C)c1ccc(NC(=O)COc2ccc(Cl)cc2C)cc1	.	.	0.6	.	.	.	.
COC(=O)N1C(=O)[C@](CC(C)C)(c2ccccc2)N1C(=O)OC	.	i	.	76.1	0.4	-5.0	.
O=C(CCCCCNc1nc(=S)[nH]c2ccccc12)NCc1ccccc1Cl	-1.4	i	3.1	77.0	3.7	48.7*	17.2
COc1ccc(NC(=O)c2sc3nc(N4CCCC4)c4c(c3c2N)CC(C)(C)OC4)c(OC)c1	2.8	i	.	112.0	1.3	53.3*	29.8*	RORg DNA counter=i
Cc1ccc2cc(CCNC(=O)C(=O)c3c[nH]c4ccccc34)c(=O)[nH]c2c1	0.2	.	-6.8	101.8	-0.9	39.8*	19.0*

Source: PubChem (several laboratories)
